Activity calls are given as the source filed them. The calls are words filed in the database; no cut-off is given here.
Tests used:
[1] = system: Mahlavu; assay: Cytotoxicity against human Mahlavu cells after 24 hrs by RTCA analysis; format: functional, cell-based
Outline: (§1)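 xCELLigence impedance real-time growth assay. Huh7 (2000) or Mahlavu (1000) cells plated, treated after 24 h at log phase with a 2-fold dilution series (4 steps) from a top concentration of 1. Cell index recorded every 10 min for 24 h, then every 30 min. Growth inhibition normalized to DMSO; IC50 taken at 24, 48, 72 h.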

[2] = system: Mahlavu; assay: Induction of apoptosis in human Mahlavu cells assessed as late apoptotic cells at 1 uM after 24 hrs by Annexin V-FITC/propidium iodide staining-based flow cytometric analysis (reference value: 1.28%); format: functional
[3] = Cytotoxicity against human FOCUS cells after 72 hrs by SRB assay; format: functional, cell-based; details: Homo sapiens, 72 h; read-out: IC50
Outline: (§2)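 SRB assay. Cells plated per well (HCT116 3000; Huh7, Hep3B, HepG2, MCF-7 2000; Mahlavu, FOCUS, SNU475 1000) and grown 24 h. Compounds came from 20 mM DMSO stocks and were tested in triplicate, 40 to 2,5 (or 2,5 to 0,03) per printed range, for 72 h. Cells fixed in 10% TCA, stained with 0.4% SRB, dye dissolved in 10 mM Tris, A515 read. IC50 derived after DMSO normalization.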

[4] = system: Huh-7; assay: Down-regulation of CDK2 protein expression in human HuH7 cells at 1 uM after 24 to 72 hrs by Western blot analysis; format: functional, cell-based
[5] = system: Mahlavu; assay: Down-regulation of cyclin E protein expression in human Mahlavu cells at 1 uM after 24 to 72 hrs by Western blot analysis; format: functional, cell-based
[6] = system: Mahlavu; assay: Induction of apoptosis in human Mahlavu cells assessed as necrotic cells at 1 uM after 48 hrs by Annexin V-FITC/propidium iodide staining-based flow cytometric analysis (reference value: 0.07%); format: functional
[7] = system: Mahlavu; assay: Cell cycle arrest in human Mahlavu cells assessed as accumulation of cells at subG1 phase at 1 uM after 72 hrs by propidium iodide staining-based flow cytometric analysis (reference value: 22.4%); format: functional
[8] = system: Mahlavu; assay: Cell cycle arrest in human Mahlavu cells assessed as accumulation of cells at subG1 phase at 1 uM after 24 hrs by propidium iodide staining-based flow cytometric analysis (reference value: 18.3%); format: functional
[9] = system: Huh-7; assay: Induction of apoptosis in human HuH7 cells assessed as late apoptotic cells at 1 uM after 24 hrs by Annexin V-FITC/propidium iodide staining-based flow cytometric analysis (reference value: 2.51%); format: functional
[10] = system: Huh-7; assay: Induction of apoptosis in human HuH7 cells assessed as necrotic cells at 1 uM after 48 hrs by Annexin V-FITC/propidium iodide staining-based flow cytometric analysis (reference value: 0.02%); format: functional
[11] = system: Mahlavu; assay: Induction of apoptosis in human Mahlavu cells assessed as necrotic cells at 1 uM after 72 hrs by Annexin V-FITC/propidium iodide staining-based flow cytometric analysis (reference value: 0.22%); format: functional
[12] = system: Mahlavu; assay: Cell cycle arrest in human Mahlavu cells assessed as accumulation of cells at G1 phase at 1 uM after 48 hrs by propidium iodide staining-based flow cytometric analysis (reference value: 43.5%); format: functional
[13] = system: Huh-7; assay: Cell cycle arrest in human HuH7 cells assessed as accumulation of cells at S phase at 1 uM after 48 hrs by propidium iodide staining-based flow cytometric analysis (reference value: 19.1%); format: functional
[14] = system: Huh-7; assay: Cytotoxicity against human HuH7 cells after 72 hrs by SRB assay; format: functional, cell-based; details: Homo sapiens, Huh-7, 72 h; read-out: IC50; outline: as §2
[15] = system: Huh-7; assay: Down-regulation of CDK1 protein expression in human HuH7 cells at 1 uM after 24 to 72 hrs by Western blot analysis; format: functional, cell-based
[16] = system: Mahlavu; assay: Induction of apoptosis in human Mahlavu cells assessed as viable cells at 1 uM after 24 hrs by Annexin V-FITC/propidium iodide staining-based flow cytometric analysis (reference value: 98.51%); format: functional; details: read-out: Activity
[17] = system: Huh-7; assay: Induction of apoptosis in human HuH7 cells assessed as necrotic cells at 1 uM after 72 hrs by Annexin V-FITC/propidium iodide staining-based flow cytometric analysis (reference value: 0.43%); format: functional
[18] = system: Mahlavu; assay: Modulation of SAPK/JNK phosphorylation at Thr183/Tye185 residues in human Mahlavu cells at 1 uM after 24 to 72 hrs by Western blot analysis; format: cell-based
[19] = system: Huh-7; assay: Down-regulation of cyclin-B1 protein expression in human HuH7 cells at 1 uM after 24 to 72 hrs by Western blot analysis; format: functional, cell-based
[20] = system: HCT-116; assay: Cytotoxicity against human HCT116 cells after 72 hrs by SRB assay; format: functional, cell-based; details: Homo sapiens, HCT-116, 72 h; read-out: IC50; outline: as §2
[21] = system: Mahlavu; assay: Down-regulation of CDK1 protein expression in human Mahlavu cells at 1 uM after 24 to 72 hrs by Western blot analysis; format: functional, cell-based
[22] = system: Mahlavu; assay: Induction of apoptosis in human Mahlavu cells assessed as early apoptotic cells at 1 uM after 24 hrs by Annexin V-FITC/propidium iodide staining-based flow cytometric analysis (reference value: 0.09%); format: functional
[23] = system: Mahlavu; assay: Down-regulation of CDK2 protein expression in human Mahlavu cells at 1 uM after 24 to 72 hrs by Western blot analysis; format: functional, cell-based
[24] = system: Mahlavu; assay: Induction of apoptosis in human Mahlavu cells assessed as chromatin condensation at 1 uM by Hoechst staining-based assay; format: functional, cell-based
[25] = system: Huh-7; assay: Cytotoxicity against human HuH7 cells after 72 hrs by RTCA analysis; format: functional, cell-based; details: Huh-7, 72 h; outline: as §1
[26] = system: SNU-475; assay: Cytotoxicity against human SNU475 cells after 72 hrs by SRB assay; format: functional, cell-based; details: Homo sapiens, SNU-475, 72 h; read-out: IC50; outline: as §2
[27] = system: Huh-7; assay: Induction of apoptosis in human HuH7 cells assessed as viable cells at 1 uM after 24 hrs by Annexin V-FITC/propidium iodide staining-based flow cytometric analysis (reference value: 97.30%); format: functional; details: Huh-7, 24 h, read-out: Activity
[28] = system: Huh-7; assay: Cell cycle arrest in human HuH7 cells assessed as accumulation of cells at G2/M phase at 1 uM after 72 hrs by propidium iodide staining-based flow cytometric analysis (reference value: 28.2%); format: functional
[29] = system: Mahlavu; assay: Induction of apoptosis in human Mahlavu cells assessed as late apoptotic cells at 1 uM after 48 hrs by Annexin V-FITC/propidium iodide staining-based flow cytometric analysis (reference value: 1.45%); format: functional
[30] = system: Mahlavu; assay: Induction of apoptosis in human Mahlavu cells assessed as apoptotic body formation at 1 uM by Hoechst staining-based assay; format: functional, cell-based
[31] = system: Mahlavu; assay: Induction of apoptosis in human Mahlavu cells assessed as viable cells at 1 uM after 72 hrs by Annexin V-FITC/propidium iodide staining-based flow cytometric analysis (reference value: 96.05%); format: functional; details: read-out: Activity
[32] = system: MCF-10A; assay: Cytotoxicity against human MCF10A cells after 72 hrs by SRB assay; format: cell-based
[33] = system: Huh-7; assay: Cell cycle arrest in human HuH7 cells assessed as accumulation of cells at G1 phase at 1 uM after 48 hrs by propidium iodide staining-based flow cytometric analysis (reference value: 44.2%); format: functional
[34] = system: Huh-7; assay: Cytotoxicity against human HuH7 cells after 48 hrs by RTCA analysis; format: functional, cell-based; details: Huh-7, 48 h; outline: as §1
[35] = system: Huh-7; assay: Cell cycle arrest in human HuH7 cells assessed as accumulation of cells at G1 phase at 1 uM after 24 hrs by propidium iodide staining-based flow cytometric analysis (reference value: 41.7%); format: functional

Q: For `COc1ccc2c3c(c4cc(OC)c(OC)cc4c2c1)CN1CCCC[C@@H]1C3`, which IC50 [1] is on record?
A: 200 nM

Q: What about the Activity [2] of the same molecule?
A: 5.08%

Q: What about the IC50 [3] of the same molecule?
A: 20 nM

Q: What about the Activity [4] of the same molecule?
A: Active

Q: What about the Activity [5] of the same molecule?
A: Active

Q: And the Activity [6]?
A: 1.16%

Q: What about the Activity [7] of the same molecule?
A: 26.9%

Q: What about the Activity [8] of the same molecule?
A: 15%

Q: What about the Activity [9] of the same molecule?
A: 1.03%

Q: What about the Activity [10] of the same molecule?
A: 0.07%

Q: What about the Activity [11] of the same molecule?
A: 1.84%

Q: And the Activity [12]?
A: 44.6%

Q: What about the Activity [13] of the same molecule?
A: 13.5%

Q: What about the IC50 [14] of the same molecule?
A: 8 nM

Q: And the Activity [15]?
A: Active

Q: And the viability at 1 µM [16]?
A: 94.2%

Q: What about the Activity [17] of the same molecule?
A: 0.34%

Q: What about the Activity [18] of the same molecule?
A: Active

Q: And the Activity [19]?
A: Active

Q: And the IC50 [20]?
A: 700 nM

Q: And the Activity [21]?
A: Active

Q: And the Activity [22]?
A: 0.12%

Q: What about the Activity [23] of the same molecule?
A: Active

Q: And the Activity [24]?
A: Active

Q: What about the IC50 [25] of the same molecule?
A: 700 nM

Q: And the IC50 [26]?
A: 14 nM

Q: And the viability at 1 µM [27]?
A: 98.9%

Q: And the Activity [28]?
A: 9.5%

Q: And the Activity [29]?
A: 7.07%

Q: What about the Activity [30] of the same molecule?
A: Active

Q: What about the viability at 1 µM [31] of the same molecule?
A: 85.3%

Q: What about the IC50 [32] of the same molecule?
A: 140 nM

Q: What about the Activity [33] of the same molecule?
A: 54.6%

Q: And the IC50 [34]?
A: 700 nM

Q: And the Activity [35]?
A: 43.1%

Q: Which IC50 [1] does the source give for `COc1ccc2c3c(c4cc(OC)c(OC)cc4c2c1)CN1CCCCC1C3O` (racemic) here?
A: 10 nM

Q: What about the Activity [2] of the same molecule?
A: 1.54%

Q: What about the IC50 [3] of the same molecule?
A: 12 nM

Q: And the Activity [4]?
A: Active

Q: What about the Activity [5] of the same molecule?
A: Active

Q: What about the Activity [6] of the same molecule?
A: 0.07%

Q: What about the Activity [7] of the same molecule?
A: 48.9%

Q: What about the Activity [8] of the same molecule?
A: 16.5%

Q: And the Activity [9]?
A: 0.93%

Q: What about the Activity [10] of the same molecule?
A: 0.16%

Q: And the Activity [11]?
A: 2.26%

Q: What about the Activity [12] of the same molecule?
A: 37.2%

Q: What about the Activity [13] of the same molecule?
A: 21%

Q: What about the IC50 [14] of the same molecule?
A: 2 nM

Q: And the Activity [15]?
A: Active

Q: And the viability at 1 µM [16]?
A: 98.3%

Q: And the Activity [17]?
A: 0.13%

Q: And the Activity [18]?
A: Active

Q: What about the Activity [19] of the same molecule?
A: Active

Q: What about the IC50 [20] of the same molecule?
A: < 1 nM

Q: And the Activity [21]?
A: Active

Q: What about the Activity [22] of the same molecule?
A: 0.04%

Q: What about the Activity [23] of the same molecule?
A: Active

Q: And the Activity [24]?
A: Active

Q: What about the IC50 [25] of the same molecule?
A: 400 nM

Q: And the IC50 [26]?
A: 15 nM

Q: And the viability at 1 µM [27]?
A: 99.1%

Q: And the Activity [28]?
A: 11.5%

Q: What about the Activity [29] of the same molecule?
A: 0.98%

Q: And the Activity [30]?
A: Active

Q: What about the viability at 1 µM [31] of the same molecule?
A: 62.7%

Q: What about the IC50 [32] of the same molecule?
A: 200 nM

Q: And the Activity [33]?
A: 35.5%

Q: And the IC50 [34]?
A: 500 nM

Q: What about the Activity [35] of the same molecule?
A: 31.6%
